Measurements as given in ChEMBL document CHEMBL1681732, “Synthesis and SAR of sulfoxide substituted carboxyquinolines as NK3 receptor antagonists” (Bioorg Med Chem Lett, 2011).
Converted amounts (≈) assume the structure as drawn.

Key:
Gerbillinae = assay: Reversal of senktide-induced locomotor activity in ip dosed gerbil; format: functional
[1] = Lipophilicity, log D of the compound; format: physicochemical; conditions: octanol/water
[2] = Ratio of drug level in brain to plasma in rat at 3 umol/kg, iv after 1 hr; format: ADME, organism-based; conditions: brain and plasma, read-out: BPR
Outline: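 Rat dosed iv at 3 µmol/kg. Total brain and plasma levels taken 1 h post dose, and their ratio reported.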

[3] = Intrinsic clearance in human liver microsomes assessed per mg of protein; format: ADME, Microsome
[4] = Oral bioavailability in rat; format: ADME, organism-based; conditions: in vivo
MDR1 [5] = assay: (§1) Apparent permeability across MDCK cells expressing human MDR1; format: ADME, cell-based, Canis lupus familiaris; conditions: dog, MDCK-MDR1
Outline: (§2)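 Permeability measured in MDCK cells expressing human MDR1. Papp is expressed in 10^-6 cm/s and reported together with the efflux ratio.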

[6] = Selectivity ratio of EC50 for human NK3 receptor to EC50 for NK1 receptor
[7] = Selectivity ratio of EC50 for human NK3 receptor to EC50 for NK2 receptor
MDR1 [8] = assay: (§3) Efflux ratio of permeability in MDCK cells expressing human MDR1; format: ADME, cell-based, Canis lupus familiaris; conditions: dog, MDCK-MDR1; outline: as §2
Neuromedin-K receptor = molecular target: T1, Neuromedin-K receptor (Homo sapiens, UniProt P29371); assay: Antagonist activity at human NK3 receptor expressed in CHO cells assessed as inhibition of senktide-induced calcium flux by FLIPR assay; format: functional, cell-based
T1 sequence (P29371 whole entry): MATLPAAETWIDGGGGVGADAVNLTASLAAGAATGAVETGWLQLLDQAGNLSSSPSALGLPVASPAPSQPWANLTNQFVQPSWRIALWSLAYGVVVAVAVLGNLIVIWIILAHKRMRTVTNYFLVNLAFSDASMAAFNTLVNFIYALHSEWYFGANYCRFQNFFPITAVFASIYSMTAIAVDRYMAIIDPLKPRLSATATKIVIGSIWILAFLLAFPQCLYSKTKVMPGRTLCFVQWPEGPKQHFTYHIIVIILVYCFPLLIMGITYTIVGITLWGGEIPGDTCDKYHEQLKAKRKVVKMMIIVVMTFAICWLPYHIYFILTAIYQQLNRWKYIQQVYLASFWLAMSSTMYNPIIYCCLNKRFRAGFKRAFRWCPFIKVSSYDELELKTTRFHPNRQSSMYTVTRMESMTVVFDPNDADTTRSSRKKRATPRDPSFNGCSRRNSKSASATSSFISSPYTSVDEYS
Outline: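 FLIPR functional assay in CHO cells stably expressing human recombinant NK3 receptor. EC50 given as mean ± SEM (n ≥ 2), or as a single value where n = 1. Tested as 1:1 diastereomer mixtures unless marked as a single isomer.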

[9] = Half life in rat; format: ADME, organism-based; conditions: in vivo
[10] = Clearance in rat plasma; format: ADME, organism-based
[11] = molecular target: Voltage-gated inwardly rectifying potassium channel KCNH2 (Homo sapiens, UniProt Q12809); assay: Inhibition of human ERG
[12] = Equilibrium solubility of the compound; format: physicochemical
[13] = Oral bioavailability in dog; format: ADME, organism-based, Canis lupus familiaris; conditions: in vivo
[14] = Half life in dog; format: ADME, organism-based, Canis lupus familiaris; conditions: in vivo
[15] = Plasma clearance in dog; format: ADME, organism-based, Canis lupus familiaris
MDCK [16] = assay: as §1; format: ADME, cell-based, Canis lupus familiaris; conditions: dog, mdck; outline: as §2
MDCK [17] = assay: as §3; format: ADME, cell-based, Canis lupus familiaris; conditions: dog, mdck; outline: as §2

Chain of Voltage-gated inwardly rectifying potassium channel KCNH2 (Q12809 whole entry): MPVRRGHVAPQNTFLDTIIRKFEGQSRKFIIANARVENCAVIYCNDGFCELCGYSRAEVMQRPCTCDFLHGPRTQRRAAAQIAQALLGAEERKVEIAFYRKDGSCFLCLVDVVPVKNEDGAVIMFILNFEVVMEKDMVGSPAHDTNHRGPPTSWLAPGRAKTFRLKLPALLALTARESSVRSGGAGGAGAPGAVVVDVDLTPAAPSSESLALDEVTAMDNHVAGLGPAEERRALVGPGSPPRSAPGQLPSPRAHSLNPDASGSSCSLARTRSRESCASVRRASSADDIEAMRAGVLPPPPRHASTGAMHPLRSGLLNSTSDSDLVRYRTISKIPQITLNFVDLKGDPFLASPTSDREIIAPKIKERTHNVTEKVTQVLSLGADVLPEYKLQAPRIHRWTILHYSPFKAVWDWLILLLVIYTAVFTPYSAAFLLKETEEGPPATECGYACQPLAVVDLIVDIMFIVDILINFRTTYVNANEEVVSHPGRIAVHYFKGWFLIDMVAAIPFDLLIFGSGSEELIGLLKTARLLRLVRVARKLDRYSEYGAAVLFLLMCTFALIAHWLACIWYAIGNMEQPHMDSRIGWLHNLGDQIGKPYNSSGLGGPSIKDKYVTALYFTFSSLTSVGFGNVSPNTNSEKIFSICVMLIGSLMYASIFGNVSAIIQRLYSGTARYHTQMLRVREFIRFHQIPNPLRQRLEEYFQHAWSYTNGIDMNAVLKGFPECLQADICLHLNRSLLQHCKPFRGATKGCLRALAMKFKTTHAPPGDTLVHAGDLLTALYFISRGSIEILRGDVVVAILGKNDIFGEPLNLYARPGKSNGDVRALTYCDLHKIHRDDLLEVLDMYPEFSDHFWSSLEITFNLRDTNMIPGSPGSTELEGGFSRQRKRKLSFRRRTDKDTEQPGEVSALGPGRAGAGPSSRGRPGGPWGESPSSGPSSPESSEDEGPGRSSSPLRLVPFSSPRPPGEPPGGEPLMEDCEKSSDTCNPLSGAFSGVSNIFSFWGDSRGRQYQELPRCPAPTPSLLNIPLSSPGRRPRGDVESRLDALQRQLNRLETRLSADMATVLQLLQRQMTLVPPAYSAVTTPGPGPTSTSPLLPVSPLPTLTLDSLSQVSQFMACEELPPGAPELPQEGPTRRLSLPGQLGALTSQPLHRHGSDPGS

SMILES | EC50 (Neuromedin-K receptor) | solubility thermodynamic [12] | other results
CC[C@H](NC(=O)c1c(SC)c(-c2ccccc2)nc2ccccc12)c1ccccc1 (mixture of isomers) | 36 nM | < 1 µM | –
CC[C@H](NC(=O)c1c(S(C)(=O)=O)c(-c2ccccc2)nc2ccccc12)c1ccccc1 (mixture of isomers) | 14 nM | 36 µM | Papp (MDR1 [5]): 11 ×10⁻⁶ cm/s; efflux ratio (MDR1 [8]): 2.6
CC[C@H](NC(=O)c1c(CSC)c(-c2ccccc2)nc2ccccc12)c1ccccc1 (mixture of isomers) | 35 nM | 2 µM | Papp (MDR1 [5]): 5.9 ×10⁻⁶ cm/s; efflux ratio (MDR1 [8]): 1.1
CC[C@H](NC(=O)c1c(CS(C)(=O)=O)c(-c2ccccc2)nc2ccccc12)c1ccccc1 (mixture of isomers) | 2.5 nM | 4 µM | Papp (MDR1 [5]): 11 ×10⁻⁶ cm/s; efflux ratio (MDR1 [8]): 3.1
CC[C@H](NC(=O)c1c(CC[S+](C)[O-])c(-c2ccccc2)nc2ccccc12)c1ccccc1 (mixture of isomers) | 3.3 nM | 360 µM | Papp (MDR1 [5]): 1 ×10⁻⁶ cm/s; efflux ratio (MDR1 [8]): 21
CC[C@H](NC(=O)c1c([S+](C)[O-])c(-c2ccccc2F)nc2ccccc12)c1ccccc1 (mixture of isomers) | 81 nM | 53 µM | –
CC[C@H](NC(=O)c1c([S+](C)[O-])c(-c2ccsc2)nc2ccccc12)c1ccccc1 (mixture of isomers) | 1.8 nM | – | microsomal CLint [3]: 190 µL/min/mg
CC[C@H](NC(=O)c1c([S+](C)[O-])c(-c2cscn2)nc2ccccc12)c1ccccc1 (mixture of isomers) | 110 nM | 41 µM | –
CC[C@H](NC(=O)c1c([S+](C)[O-])c(-c2cc[nH]n2)nc2ccccc12)c1ccccc1 (mixture of isomers) | 2500 nM | 420 µM | –
CC[C@H](NC(=O)c1c([S+]([O-])CC)c(-c2ccccc2)nc2ccccc12)c1ccccc1 (mixture of isomers) | 6.9 nM | 170 µM | –
CC[C@H](NC(=O)c1c([S+]([O-])C(C)C)c(-c2ccccc2)nc2ccccc12)c1ccccc1 (mixture of isomers) | 16 nM | 83 µM | –
CC[C@H](NC(=O)c1c([S+](C)[O-])c(-c2ccccc2)nc2ccccc12)c1ccccn1 (mixture of isomers; 35b) | > 5200 nM | – | solubility [12]: 460 µM
C[S+]([O-])c1c(-c2ccccc2)nc2ccccc2c1C(=O)NC1(c2ccccc2)CCC1 (racemic) | 38 nM | 4.5 µM (≈ 1.98 µg/mL) | –
CC[C@H](NC(=O)c1c([S+](C)[O-])c(-c2cccnc2)nc2ccccc12)c1ccccc1 (single isomer, unassigned) | 690 nM | 470 µM (≈ 202 µg/mL) | –
CC[C@H](NC(=O)c1c([S+](C)[O-])c(-c2ccccc2)nc2ccccc12)c1ccccc1 (stereo in doubt; 2b) | 240 nM | – | Papp (MDCK [16]): 17 ×10⁻⁶ cm/s; Ratio (MDCK [17]): 2; solubility [12]: 44 µM (≈ 18.9 µg/mL)
C[S+]([O-])c1c(-c2ccccc2)nc2ccccc2c1C(=O)N[C@H](c1ccncc1)C1CC1 (stereo in doubt; 33b) | > 9300 nM | – | solubility [12]: 370 µM (≈ 163 µg/mL)

Second part, led by results:

EC50 (Neuromedin-K receptor) | solubility thermodynamic [12] | SMILES | other results
3.7 nM | 270 µM (≈ 116 µg/mL) | CC[C@H](NC(=O)c1c([S@+](C)[O-])c(-c2ccccc2)nc2ccccc12)c1ccccc1 | Activity (Gerbillinae): Dose-dependent effect; ED50 (Gerbillinae): 0.75 µmol/kg; logD [1]: 3; Kp at 1 h [2]: 0.4; microsomal CLint [3]: 23 µL/min/mg; bioavailability [4]: 60%; Papp (MDR1 [5]): 28 ×10⁻⁶ cm/s; Ratio EC50 [6]: > 2700; Ratio EC50 [7]: 1860; efflux ratio (MDR1 [8]): 1.3; half-life [9]: 3 h; clearance [10]: 60 mL/min/kg; INH [11]: > 33 µM
1.8 nM | 8 µM (≈ 3.54 µg/mL) | CC[C@H](NC(=O)c1c(C[S@@+](C)[O-])c(-c2ccccc2)nc2ccccc12)c1ccccc1 | ED50 (Gerbillinae): 22 µmol/kg; logD [1]: 3.5; microsomal CLint [3]: 5.2 µL/min/mg; Papp (MDR1 [5]): 10 ×10⁻⁶ cm/s; efflux ratio (MDR1 [8]): 2.6; INH [11]: > 33 µM
5.3 nM | 53 µM (≈ 23.5 µg/mL) | CC[C@H](NC(=O)c1c(C[S@+](C)[O-])c(-c2ccccc2)nc2ccccc12)c1ccccc1 | ED50 (Gerbillinae): 2 µmol/kg; logD [1]: 3.5; microsomal CLint [3]: 8.4 µL/min/mg; bioavailability [13]: 89%; half-life [14]: 6.7 h; clearance [15]: 2.3 mL/min/kg; Papp (MDR1 [5]): 9.9 ×10⁻⁶ cm/s; Ratio EC50 [6]: > 660; Ratio EC50 [7]: 170; efflux ratio (MDR1 [8]): 3.7; INH [11]: > 33 µM
4.9 nM | – | CC[C@H](NC(=O)c1c([S+](C)[O-])c(-c2ccccc2)nc2ccccc12)c1ccccc1 (mixture of isomers) | Papp (MDR1 [5]): 9.4 ×10⁻⁶ cm/s; efflux ratio (MDR1 [8]): 2.7; solubility [12]: 230 µM
18 nM | 100 µM | CC[C@H](NC(=O)c1c([S+](C)[O-])c(-c2cccc(F)c2)nc2ccccc12)c1ccccc1 (mixture of isomers) | –
48 nM | 88 µM | CC[C@H](NC(=O)c1c([S+](C)[O-])c(-c2ccc(F)cc2)nc2ccccc12)c1ccccc1 (mixture of isomers) | –
1.7 nM | 47 µM | CC[C@H](NC(=O)c1c([S+](C)[O-])c(-c2cccs2)nc2ccccc12)c1ccccc1 (mixture of isomers) | microsomal CLint [3]: 220 µL/min/mg
1120 nM | 360 µM | CC[C@H](NC(=O)c1c([S+](C)[O-])c(-c2ccccn2)nc2ccccc12)c1ccccc1 (mixture of isomers) | –
220 nM | 390 µM | CC[C@H](NC(=O)c1c([S+](C)[O-])c(-c2cncs2)nc2ccccc12)c1ccccc1 (mixture of isomers) | –
12 nM | 52 µM | CC[C@H](NC(=O)c1c([S+]([O-])CC(=O)N(C)C)c(-c2ccccc2)nc2ccccc12)c1ccccc1 (mixture of isomers) | –
8.2 nM | 160 µM | CC[C@H](NC(=O)c1c([S+](C)[O-])c(-c2ccccc2)nc2c(F)cccc12)c1ccccc1 (mixture of isomers) | –
1900 nM | 16 µM | CC[C@H](NC(=O)c1c([S+](C)[O-])c(-c2ccccc2)nc2c(C)cccc12)c1ccccc1 (mixture of isomers) | –
13 nM | 58 µM | CC[C@H](NC(=O)c1c([S+](C)[O-])c(-c2ccccc2)nc2cc(F)ccc12)c1ccccc1 (mixture of isomers) | –
7.7 nM | 34 µM | CC[C@H](NC(=O)c1c([S+](C)[O-])c(-c2ccccc2)nc2cc(Cl)ccc12)c1ccccc1 (mixture of isomers) | –
38 nM | 69 µM | CCOc1ccc2c(C(=O)N[C@@H](CC)c3ccccc3)c([S+](C)[O-])c(-c3ccccc3)nc2c1 (mixture of isomers) | –
212 nM | 44 µM | CC[C@H](NC(=O)c1c([S+](C)[O-])c(-c2ccccc2)nc2cc(N(C)C)ccc12)c1ccccc1 (mixture of isomers) | –
5.1 nM | 15 µM | CC[C@H](NC(=O)c1c([S+](C)[O-])c(-c2ccccc2)nc2cc(Br)ccc12)c1ccccc1 (mixture of isomers) | –
3.6 nM | 160 µM | CC[C@H](NC(=O)c1c([S+](C)[O-])c(-c2ccccc2)nc2cc(C)ccc12)c1ccccc1 (mixture of isomers) | –
88 nM | 460 µM | CC[C@H](NC(=O)c1c([S+](C)[O-])c(-c2ccccc2)nc2cc(CN(C)C)ccc12)c1ccccc1 (mixture of isomers) | –
15 nM | 180 µM | C[S+]([O-])c1c(-c2ccccc2)nc2ccccc2c1C(=O)N[C@H](c1ccccc1)C1CC1 (mixture of isomers) | –
> 10000 nM | – | C[S+]([O-])c1c(-c2ccccc2)nc2ccccc2c1C(=O)N[C@H](c1ccncc1)C1CC1 (mixture of isomers) | solubility [12]: 99 µM
74 nM | 350 µM | CC[C@H](NC(=O)c1c([S+](C)[O-])c(-c2ccccc2)nc2ccccc12)c1cccnc1 (mixture of isomers) | –
77 nM | 420 µM | CC[C@H](NC(=O)c1c([S+](C)[O-])c(-c2ccccc2)nc2ccccc12)c1ccccn1 (mixture of isomers; 35a) | –
16 nM | 1.3 µM (≈ 0.555 µg/mL) | C[S+]([O-])c1c(-c2ccccc2)nc2ccccc2c1C(=O)NC1(c2ccccc2)CC1 (racemic) | –
